Screening results as filed in PubChem.
rCAG RNA binder: binders of r(CAG) RNA repeats, primary screen, biochemical, fluorescence; r(CAG) RNA repeat, TO-PRO-1 dye displacement fluorescence; inhibition, % at 3 µM; 370,000 compounds, 1.3% hits;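 active means inhibition above the plate cutoff, the mean of all test compounds on that plate plus 3 SD, cut at about 35% in these data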;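 further: 0% = DMSO alone and 100% = 100 µM mitoxantrone as full dye displacement; higher means more dye released from RNA so lower well fluorescence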
ABHD4 inh: ABHD4 inhibitors, primary screen, biochemical, fluorescence polarization, mouse. (Lyso)-N-acylphosphatidylethanolamine lipase (Mus musculus), Q8VD66. purified mABHD4, FP-Rh probe fluorescence polarization. inhibition, % at 8.92 µM. 370,000 compounds, 0.54% hits. AID 720543, 2013;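 active means inhibition exceeding the mean over every tested compound plus 3 SD, cut at about 30% in these data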;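 further: 0% = plate median of compound wells and 100% = S159A mutant with DMSO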
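Doses – 8.92 µM, single dose · Material – wild-type mouse ABHD4 protein · Replication – single well per compound (singlicate) · Measure – percent inhibition of probe binding, normalized to plate controls · Schedule – 45 min compound pre-incubation plus 60 min probe step, 25 °C · Detection – fluorescence polarization with parallel and perpendicular emission, 525/598 nm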
PRMT1 inh: PRMT1 methyltransferase inhibitors, primary screen, biochemical, fluorescence polarization; Protein arginine N-methyltransferase 1 (Homo sapiens), Q99873; recombinant PRMT1, activity-based probe fluorescence polarization; inhibition, % at 2.79 µM; 370,000 compounds, 1.3% hits;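 active means inhibition above about 21% made by adding two undisclosed values, limit read from the data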
Target sequence (Q99873 whole entry, looked up): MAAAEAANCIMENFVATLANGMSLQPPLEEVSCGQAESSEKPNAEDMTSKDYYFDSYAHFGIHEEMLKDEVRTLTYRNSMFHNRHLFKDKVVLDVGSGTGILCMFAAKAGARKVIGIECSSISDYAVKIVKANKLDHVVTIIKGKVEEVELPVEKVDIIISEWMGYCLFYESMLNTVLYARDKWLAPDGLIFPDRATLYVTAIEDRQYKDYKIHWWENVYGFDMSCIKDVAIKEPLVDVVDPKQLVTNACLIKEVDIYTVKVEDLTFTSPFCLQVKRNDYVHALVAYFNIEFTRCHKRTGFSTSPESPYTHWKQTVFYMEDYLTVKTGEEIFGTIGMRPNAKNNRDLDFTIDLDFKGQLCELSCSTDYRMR
TCR CD3 inh: inhibitors of human TCR-CD3 interaction, primary screen, biochemical, fluorescence, TAMRA-labeled TCR probe; inhibition, % at 9.4 µM; 360,000 compounds, 0.37% hits; AID 651800, 2012; T-cell receptor (TCR); in the data active means inhibition above about 19%;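 further: recombinant mutant TCR 2C K166C tagged with TAMRA read by polarization; 0% = receptor in buffer alone and 100% = receptor with positive control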
SIAE inh: human SIAE inhibitors, primary screen, biochemical, fluorescence polarization, FP-Rh probe, 1536-well HTS | 370,000 compounds, 0.69% hits | AID 1053197, 2014 | Sialate O-acetylesterase (Homo sapiens), Q9HAT2 | inhibition, % at 9.66 µM | SIAE FP-Rh probe binding;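 active means inhibition above a cutoff: mean of compounds within the control limits plus 3 SD of those, cut at about 17% in these data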;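 further: 0% = plate median of compound wells and 100% = probe without SIAE protein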
rCAG bind conf: small molecules binding CAG repeat RNA – biochemical, fluorescence, confirmation. shares compounds with rCAG RNA binder. r(CAG) RNA repeat, TO-PRO-1 dye displacement fluorescence. inhibition, % at 3 µM. 4,300 compounds, 70% hits. AID 652065, 2013;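 active means inhibition above a per-plate cutoff, the mean inhibition of sample wells plus 3 SD, cut at about 35% in these data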;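 further: loss of TO-PRO-1 fluorescence as compound displaces dye from 1x1 AA loop RNA; 0% = DMSO only wells and 100% = 100 µM mitoxantrone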
DNA CAG counter: displacement of TO-PRO-1 from CAG DNA duplex, counter-screen for rCAG RNA repeat binder project, biochemical, fluorescence, TO-PRO-1 dye, d(CAG) DNA oligo | shares compounds with rCAG RNA binder | d(CAG) DNA oligo TO-PRO-1 dye displacement | inhibition, % at 3 µM | 4,300 compounds, 94% hits | AID 652068, 2013;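 active means inhibition above its plate's cutoff, the mean test-well inhibition plus 3 SD, cut at about 4.8% in these data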;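 further: 0% = DNA dye mix with DMSO and 100% = 100 µM mitoxantrone; hits displace the dye from DNA and so lower well fluorescence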
The depositor's hits bear a star. A selection: hits, their analogues and other compounds. The true share with any hit is near 3.3%.

`COc1ccc(Cc2c(C3CCCCC3)nc3c(C)cc(Br)cn23)c(C)c1` gave rCAG RNA binder 5, ABHD4 inh 11, PRMT1 inh 11, TCR CD3 inh 9 and SIAE inh -5.
Screening CC(C)Cn1c(SCC(N)=O)nnc1-c1cccc(S(=O)(=O)N2CCOCC2)c1 returned rCAG RNA binder 2, ABHD4 inh 0, PRMT1 inh -2, TCR CD3 inh 5 and SIAE inh 1.
For Cc1ccc(S(=O)(=O)N2[C@@H](c3ccc(C(C)(C)C)cc3)C(C(=O)O)=CC[C@H]2c2ccc(C(C)C)cc2)cc1 the results were rCAG RNA binder 90*, ABHD4 inh 23, PRMT1 inh 7, TCR CD3 inh -5, SIAE inh -42, rCAG bind conf 74* and DNA CAG counter 44*.
Screening Cn1c(N)c(C(=O)COC(=O)c2cc(-c3ccco3)nc3ccccc23)c(=O)n(C)c1=O returned rCAG RNA binder 49*, ABHD4 inh -5, PRMT1 inh 22*, TCR CD3 inh 18, SIAE inh 4, rCAG bind conf 45* and DNA CAG counter 20*.
COc1cc(NS(=O)(=O)c2ccc(NC(=O)COc3ccc(C)cc3)cc2)nc(OC)n1 was read as rCAG RNA binder 38*, ABHD4 inh -7, PRMT1 inh 5, TCR CD3 inh 0, SIAE inh -7, rCAG bind conf 27 and DNA CAG counter 10*.
For COc1ccc2c(c1OC)C(=O)N1N=C(c3ccc(-c4ccccc4)cc3)CC21 (stereo unspecified) the results were rCAG RNA binder -3, ABHD4 inh 6, PRMT1 inh -1, TCR CD3 inh 0 and SIAE inh 2.
Screening CCOC(=O)Cn1cc(CN2C(C(=O)OC)CN(Cc3ccc(Cl)cc3)CCS2(=O)=O)nn1 (stereo unspecified) returned rCAG RNA binder 0, ABHD4 inh 0, PRMT1 inh -4 and SIAE inh 5.
For COc1ccc(N(CC(=O)Nc2cc(Cl)ccc2OC)S(=O)(=O)c2c(C)[nH]c(=O)[nH]c2=O)cc1 the results were rCAG RNA binder 49*, ABHD4 inh 4, PRMT1 inh -1, TCR CD3 inh 2, SIAE inh -7, rCAG bind conf 39* and DNA CAG counter 13*.
For CC1=C(C(=O)OC(C)C)C(c2ccc(Cl)cc2)n2c(s/c(=C\c3ccc(OCC(=O)O)cc3)c2=O)=N1 (stereo unspecified) the results were rCAG RNA binder 27, ABHD4 inh -4, PRMT1 inh 13, TCR CD3 inh -3 and SIAE inh -14.
O=C(O)CN1C(=O)/C(=C\c2ccccc2OCc2ccc(Cl)cc2)SC1=S was read as rCAG RNA binder 74*, ABHD4 inh -39, PRMT1 inh 21, TCR CD3 inh 6, SIAE inh -16, rCAG bind conf 84* and DNA CAG counter 47*.
`O=C(CSc1nnc(COc2ccccc2)n1-c1ccccc1)Nc1ccc(S(=O)(=O)Nc2nccs2)cc1` gave rCAG RNA binder 75*, ABHD4 inh -18, PRMT1 inh -2, SIAE inh -12, rCAG bind conf 65* and DNA CAG counter 28*.
`O=C1c2ccccc2-c2n[nH]c(=O)c3ccc(N4CCCCC4)c1c23` gave rCAG RNA binder 37*, ABHD4 inh 13, PRMT1 inh 0, TCR CD3 inh -3, SIAE inh 4, rCAG bind conf 13 and DNA CAG counter 6.8*.
`COc1ccc(Cl)cc1NC(=S)NNC(=O)c1cccs1` gave rCAG RNA binder 36*, ABHD4 inh 14, PRMT1 inh -7, TCR CD3 inh -3, SIAE inh 0, rCAG bind conf 34 and DNA CAG counter 9.6*.
Screening COc1ccc(-c2csc(NC(=O)CSc3nnnn3C)n2)cc1OC returned rCAG RNA binder 4, ABHD4 inh -3, PRMT1 inh 1, TCR CD3 inh -5 and SIAE inh 5.
